# Activity calls are given as the source filed them. The rule behind the calls is not given here.
# Assays:
# Prescottella equi [1] = test: Antibacterial activity against Rhodococcus equi W5234 harboring GyrA Ser83Arg mutation selected on 2 ug/ml of compound treated culture by broth microdilution method; type: functional; details: Rhodococcus (subgen. Prescottella) equi
# Method in brief: (§1)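 Mutants were selected by plating at least 1 × 10^10 cells, grown 48 h at 35°C in brain heart infusion broth, on ciprofloxacin-containing Columbia blood agar base for 4 days at 35°C. Each was confirmed by two passages at the selecting concentration and one drug-free passage. MIC was then read by broth microdilution in cation-supplemented Mueller-Hinton broth per CLSI M24-A. Each experiment was done twice.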
# Prescottella equi [2] = test: Antibacterial activity against Rhodococcus equi ATCC 6939T harboring GyrA Asp87Gly mutation selected on 6 ug/ml of compound treated culture by broth microdilution method; type: functional; details: Rhodococcus (subgen. Prescottella) equi; method in brief: as §1
# Prescottella equi [3] = test: Antibacterial activity against Rhodococcus equi W5234 harboring GyrA Ser83Ile mutation selected on 8 ug/ml of compound treated culture by broth microdilution method; type: functional; details: Rhodococcus (subgen. Prescottella) equi; method in brief: as §1
# Prescottella equi [4] = test: Antibacterial activity against Rhodococcus equi ATCC 6939T harboring GyrA Ser83Ile mutation selected on 8 ug/ml of compound treated culture by broth microdilution method; type: functional; details: Rhodococcus (subgen. Prescottella) equi; method in brief: as §1
# Prescottella equi [5] = test: Antibacterial activity against Rhodococcus equi W5234 harboring GyrB Asn464Asp mutation selected on 1 ug/ml of compound treated culture by broth microdilution method; type: functional; details: Rhodococcus (subgen. Prescottella) equi; method in brief: as §1
# Prescottella equi [6] = test: Antibacterial activity against Rhodococcus equi W5234 selected on 4 ug/ml of compound treated culture by broth microdilution method; type: functional; details: Rhodococcus (subgen. Prescottella) equi; method in brief: as §1
# Prescottella equi [7] = test: Antibacterial activity against Rhodococcus equi ATCC 6939T harboring GyrA Ser83Ile mutation selected on 16 ug/ml of compound treated culture by broth microdilution method; type: functional; details: Rhodococcus (subgen. Prescottella) equi; method in brief: as §1
# Prescottella equi [8] = test: Antibacterial activity against Rhodococcus equi ATCC 6939T harboring GyrA Ser83Arg mutation selected on 6 ug/ml of compound treated culture by broth microdilution method; type: functional, organism-based; method in brief: as §1
# Prescottella equi [9] = test: Antibacterial activity against Rhodococcus equi W5234 harboring GyrA Asp87Tyr mutation selected on 4 ug/ml of compound treated culture by broth microdilution method; type: functional; details: Rhodococcus (subgen. Prescottella) equi; method in brief: as §1
# Prescottella equi [10] = test: Antibacterial activity against Rhodococcus equi ATCC 6939T harboring GyrA Asp87Asn mutation selected on 8 ug/ml of compound treated culture by broth microdilution method; type: functional; details: Rhodococcus (subgen. Prescottella) equi; method in brief: as §1
# Prescottella equi [11] = test: Antibacterial activity against Rhodococcus equi W5234 harboring GyrA Asp87Asn mutation selected on 4 ug/ml of compound treated culture by broth microdilution method; type: functional; details: Rhodococcus (subgen. Prescottella) equi; method in brief: as §1
# Prescottella equi [12] = test: Antibacterial activity against Rhodococcus equi ATCC 6939T selected on 4 ug/ml of compound treated culture by broth microdilution method; type: functional; details: Rhodococcus (subgen. Prescottella) equi; method in brief: as §1
# Prescottella equi [13] = test: Antibacterial activity against Rhodococcus equi W5234 harboring GyrA Ser83Arg mutation selected on 4 ug/ml of compound treated culture by broth microdilution method; type: functional; details: Rhodococcus (subgen. Prescottella) equi; method in brief: as §1
# Prescottella equi [14] = test: Antibacterial activity against Rhodococcus equi ATCC 6939T harboring GyrA Asp87His mutation selected on 6 ug/ml of compound treated culture by broth microdilution method; type: functional; details: Rhodococcus (subgen. Prescottella) equi; method in brief: as §1
# Prescottella equi [15] = test: Antibacterial activity against Rhodococcus equi ATCC 6939T harboring GyrA Ser83Arg mutation selected on 16 ug/ml of compound treated culture by broth microdilution method; type: functional; details: Rhodococcus (subgen. Prescottella) equi; method in brief: as §1
# Prescottella equi [16] = test: Antibacterial activity against Rhodococcus equi ATCC 6939T harboring GyrA Asp87Asn mutation selected on 4 ug/ml of compound treated culture by broth microdilution method; type: functional, organism-based; method in brief: as §1
# Prescottella equi [17] = test: Antibacterial activity against Rhodococcus equi W5234 harboring GyrA Ser83Arg mutation selected on 16 ug/ml of compound treated culture by broth microdilution method; type: functional; details: Rhodococcus (subgen. Prescottella) equi; method in brief: as §1
# Prescottella equi [18] = test: Antibacterial activity against Rhodococcus equi ATCC 6939T selected on 1 ug/ml of compound treated culture by broth microdilution method; type: functional; details: Rhodococcus (subgen. Prescottella) equi; method in brief: as §1
# Prescottella equi [19] = test: Antibacterial activity against Rhodococcus equi ATCC 6939T harboring GyrA Ser83Ile mutation selected on 12 ug/ml of compound treated culture by broth microdilution method; type: functional; details: Rhodococcus (subgen. Prescottella) equi; method in brief: as §1
# Prescottella equi [20] = test: Antibacterial activity against Rhodococcus equi W5234 harboring GyrA Gly81Cys mutation selected on 4 ug/ml of compound treated culture by broth microdilution method; type: functional, organism-based; method in brief: as §1
# Prescottella equi [21] = test: Antibacterial activity against Rhodococcus equi W5234 selected on 1 ug/ml of compound treated culture by broth microdilution method; type: functional; details: Rhodococcus (subgen. Prescottella) equi; method in brief: as §1
# Prescottella equi [22] = test: Antibacterial activity against Rhodococcus equi W5234 harboring GyrA Asp87His mutation selected on 6 ug/ml of compound treated culture by broth microdilution method; type: functional; details: Rhodococcus (subgen. Prescottella) equi; method in brief: as §1
# Prescottella equi [23] = test: Antibacterial activity against Rhodococcus equi ATCC 6939T harboring GyrB Asn464Asp mutation selected on 1 ug/ml of compound treated culture by broth microdilution method; type: functional, organism-based; method in brief: as §1
# Prescottella equi [24] = test: Antibacterial activity against Rhodococcus equi W5234 harboring GyrA Asp87Gly mutation selected on 8 ug/ml of compound treated culture by broth microdilution method; type: functional, organism-based; method in brief: as §1
# Prescottella equi [25] = test: Antibacterial activity against Rhodococcus equi ATCC 6939T isolated from lung abscess of horse; type: functional; details: Rhodococcus (subgen. Prescottella) equi
# Method in brief: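 Cells grown 48 h at 35°C with shaking in brain heart infusion broth, then resuspended. MIC by broth microdilution in cation-supplemented Mueller-Hinton broth per CLSI M24-A. For MIC99 and MPC, ≥1 × 10^10 cells were plated on Columbia blood agar base containing a range of ciprofloxacin concentrations and incubated 4 days at 35°C. Resistant-colony fraction relative to CFU on drug-free plates was plotted against concentration. Run twice.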
structure (smiles),measurement,setting,value
O=C(O)c1cn(C2CC2)c2cc(N3CCNCC3)c(F)cc2c1=O [CIPROFLOXACIN],MIC,Prescottella equi [1],8 µg/mL
same,MIC,Prescottella equi [2],16 µg/mL
same,MIC,Prescottella equi [3],32 µg/mL
same,MIC,Prescottella equi [4],32 µg/mL
same,MIC,Prescottella equi [5],4 µg/mL
same,MIC,Prescottella equi [6],8 µg/mL
same,MIC,Prescottella equi [7],64 µg/mL
same,MIC,Prescottella equi [8],inactive
same,MIC,Prescottella equi [9],8 µg/mL
same,MIC,Prescottella equi [10],32 µg/mL
same,MIC,Prescottella equi [11],16 µg/mL
same,MIC,Prescottella equi [12],4 µg/mL
same,MIC,Prescottella equi [13],32 µg/mL
same,MIC,Prescottella equi [14],16 µg/mL
same,MIC,Prescottella equi [15],32 µg/mL
same,MIC,Prescottella equi [16],inactive
same,MIC,Prescottella equi [17],64 µg/mL
same,MIC,Prescottella equi [18],1 µg/mL
same,MIC,Prescottella equi [19],128 µg/mL
same,MIC,Prescottella equi [20],inactive
same,MIC,Prescottella equi [21],2 µg/mL
same,MIC,Prescottella equi [22],16 µg/mL
same,MIC,Prescottella equi [23],inactive
same,MIC,Prescottella equi [24],inactive
same,MIC99,Prescottella equi [25],0.42 µg/mL

# Reference: ChEMBL document CHEMBL1275251, “Mutant selection window and characterization of allelic diversity for ciprofloxacin-resistant mutants of Rhodococcus equi” (Antimicrob Agents Chemother, 2010)
